Experimental findings from ChEMBL document CHEMBL1153598, “Syntheses of low-hemolytic antimicrobial gratisin peptides” (Bioorg Med Chem Lett, 2009) are described below.

≈ marks a conversion by molar mass, not a printed value. A value given as a limit tells only on which side of the number the result lay.

Series [1] concerns Staphylococcus epidermidis. Nature of the series: Antibiotic activity against Staphylococcus epidermidis NBRC 12933 by microplate dilution assay. In kind it is functional. In short, it runs like this: (§1)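 Minimum inhibitory concentration determined by microplate dilution, inoculum 10⁶ organisms per ml. Strains tested: Bacillus subtilis NBRC 3513, Bacillus megaterium ATCC 19213, Staphylococcus epidermidis NBRC 12933, Staphylococcus aureus NBRC 12732, Pseudomonas aeruginosa NBRC 3080, Escherichia coli NBRC 12734. MIC reported in µg/mL.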

For series [2], the system named is Bacillus subtilis. In words: Antibiotic activity against Bacillus subtilis NBRC 3513 by microplate dilution assay. In kind it is functional. In short, it runs like this: as §1
Series [3] deals with Escherichia coli. Nature of the series: Antibiotic activity against Escherichia coli NBRC 12734 by microplate dilution assay. In kind it is functional. In short, it runs like this: as §1
A short description of series [4]: Cytotoxicity against human red blood cells assessed as hemolysis after 30 mins. In kind it is cell-based. Conditions: erythrocyte, 0.5 h.
The subject of series [5] is Staphylococcus aureus. In words: Antibiotic activity against Staphylococcus aureus NBRC 12732 by microplate dilution assay. In kind it is functional. The method, boiled down:
as §1

The subject of series [6] is Pseudomonas aeruginosa. Nature of the series: Antibiotic activity against Pseudomonas aeruginosa NBRC 3080 by microplate dilution assay. In kind it is functional. The method, boiled down: as §1
For series [7], the system named is Priestia megaterium. In words: Antibiotic activity against Bacillus megaterium ATCC 19213 by microplate dilution assay. In kind it is functional. The method, boiled down: as §1

Consider `CC(C)C[C@@H]1NC(=O)[C@H](CCCN)NC(=O)[C@H](C(C)C)NC(=O)[C@@H](CCCNC(=N)N)NC(=O)[C@@H]2CCCN2C(=O)[C@@H](Cc2ccccc2)NC(=O)[C@H](CC(C)C)NC(=O)[C@H](CCCN)NC(=O)[C@H](C(C)C)NC(=O)[C@@H](CCCNC(=N)N)NC(=O)[C@@H]2CCCN2C(=O)[C@@H](Cc2ccccc2)NC1=O`, for which the minimum inhibitory concentration (MIC) (usually the least concentration at which growth counts as inhibited) in series [1] is 6.25 µg/mL (≈ 4.3 µM); in series [2], 6.25 µg/mL (≈ 4.3 µM); in series [3], 12.5 µg/mL (≈ 8.6 µM); in series [5], 3.13 µg/mL (≈ 2.15 µM); in series [6], 12.5 µg/mL (≈ 8.6 µM); in series [7], 3.13 µg/mL (≈ 2.15 µM). In addition, in series [4], the Activity result is recorded as “Dose-dependent effect”.

Take `CC(C)C[C@@H]1NC(=O)[C@H](CCCN)NC(=O)[C@H](C(C)C)NC(=O)CNC(=O)[C@@H]2CCCN2C(=O)[C@@H](Cc2ccccc2)NC(=O)[C@H](CC(C)C)NC(=O)[C@H](CCCN)NC(=O)[C@H](C(C)C)NC(=O)CNC(=O)[C@@H]2CCCN2C(=O)[C@@H](Cc2ccccc2)NC1=O`: the MIC in series [1] was over 100 µg/mL; in series [2], 100 µg/mL (≈ 79.6 µM); in series [3], over 100 µg/mL; in series [5], 100 µg/mL (≈ 79.6 µM); in series [6], over 100 µg/mL; in series [7], 100 µg/mL (≈ 79.6 µM). In series [4], the Activity result is on record as “Dose-dependent effect”.

In the case of `CC(C)C[C@@H]1NC(=O)[C@H](CCCN)NC(=O)[C@H](C(C)C)NC(=O)[C@@H](C(C)C)NC(=O)[C@@H]2CCCN2C(=O)[C@@H](Cc2ccccc2)NC(=O)[C@H](CC(C)C)NC(=O)[C@H](CCCN)NC(=O)[C@H](C(C)C)NC(=O)[C@@H](C(C)C)NC(=O)[C@@H]2CCCN2C(=O)[C@@H](Cc2ccccc2)NC1=O`, the MIC in series [1] was 12.5 µg/mL (≈ 9.33 µM); in series [2], 6.25 µg/mL (≈ 4.67 µM); in series [3], over 100 µg/mL; in series [5], 12.5 µg/mL (≈ 9.33 µM); in series [6], over 100 µg/mL; in series [7], 6.25 µg/mL (≈ 4.67 µM). Also, the Activity entry in series [4] is “Dose-dependent effect”.
